Target: Nuclear receptor ROR-alpha (Homo sapiens) (UniProt P35398)
Assay: RORA inhibitor potency, reporter decrease, dose response, RORA inverse agonist project, cell-based, luminescence, assay provider (AID 463152)
Conditions: HEK293T GAL4-RORa LBD luciferase reporter, 20 h
How it was run: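 Assay system – HEK293T with GAL4-RORα LBD and UAS-luciferase reporter · Times – 20 h compound treatment · Signal – luciferase luminescence · Read-out basis – IC50 from four-parameter fit of signal relative to DMSO · Control set – DMSO-treated wells as reference · Replicates – n of 8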

Nuclear receptor ROR-alpha (Homo sapiens), sequence (P35398 whole entry, looked up): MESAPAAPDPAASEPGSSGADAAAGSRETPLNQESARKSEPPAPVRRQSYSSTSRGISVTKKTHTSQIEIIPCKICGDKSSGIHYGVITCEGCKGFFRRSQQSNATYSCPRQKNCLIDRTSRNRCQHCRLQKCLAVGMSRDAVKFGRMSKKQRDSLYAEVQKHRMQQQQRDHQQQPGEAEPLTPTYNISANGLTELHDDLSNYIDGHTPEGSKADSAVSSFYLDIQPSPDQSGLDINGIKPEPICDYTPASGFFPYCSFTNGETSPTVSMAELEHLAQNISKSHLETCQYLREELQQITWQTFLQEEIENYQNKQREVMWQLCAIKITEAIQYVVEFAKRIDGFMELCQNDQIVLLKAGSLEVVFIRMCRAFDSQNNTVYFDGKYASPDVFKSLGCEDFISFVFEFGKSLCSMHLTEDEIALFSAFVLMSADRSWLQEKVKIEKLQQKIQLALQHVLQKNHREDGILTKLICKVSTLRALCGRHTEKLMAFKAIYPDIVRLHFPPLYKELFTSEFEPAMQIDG

IC50: 480 nM
Structure (SMILES): O=S(=O)(Nc1ccc(C(O)(C(F)(F)F)C(F)(F)F)cc1)c1cccs1

Source: PubChem BioAssay AID463152 (The Scripps Research Institute Molecular Screening Center, 2010)
